Assay results as given in ChEMBL document CHEMBL4376814, “Novel cyclin-dependent kinase 9 (CDK9) inhibitor with suppression of cancer stemness activity against non-small-cell lung cancer” (Eur J Med Chem, 2019).
Calls of active or inactive are those of the source. The calls are words filed in the database; no cut-off is given here.

Key:
Homo sapiens = species on record: Homo sapiens; assay: Inhibition of recombinant full-length human PI3K p110delta/p85alpha N253S mutant at 1 uM using phosphatidylinositol-4, 5-bisphosphate as substrate measured after 40 mins by fluorescence assay relative to control
[1] = molecular target: Calcium/calmodulin-dependent protein kinase type II subunit gamma (Homo sapiens) (UniProt Q13555); assay: Inhibition of recombinant full-length human CaMK2gamma (1 to 330 residues) at 1 uM using calmodulin as substrate measured after 40 mins in presence of [gamma33P]ATP by scintillation counting method relative to control
[2] = molecular target: Cyclin-dependent kinase 14/Cyclin-Y (Homo sapiens) (UniProt O94921+Q8ND76); assay: Inhibition of human CDK14/cyclinY at 1 uM by radiometric method relative to control; assay type: protein-complex assay
Method in brief: (§1)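 Percent inhibition of kinase activity at a single compound concentration, measured by the outsourced Eurofins KinaseProfiler panel. Values are the mean of two independent experiments.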

[3] = test system: Angiopoietin-1 receptor (Homo sapiens), Q02763 [Q939H,Q940H,Y897S]; assay: Inhibition of human Tie2 Q939H/Q940H/Y897S mutant (771 to end residues) at 1 uM using EFPIYDFLPAKKK as substrate measured after 40 mins in presence of [gamma33P]ATP by scintillation counting method relative to control
Angiopoietin-1 receptor (Homo sapiens), Q02763 [Q939H,Q940H,Y897S], sequence (Q02763 whole entry Y897S/Q939H/Q940H): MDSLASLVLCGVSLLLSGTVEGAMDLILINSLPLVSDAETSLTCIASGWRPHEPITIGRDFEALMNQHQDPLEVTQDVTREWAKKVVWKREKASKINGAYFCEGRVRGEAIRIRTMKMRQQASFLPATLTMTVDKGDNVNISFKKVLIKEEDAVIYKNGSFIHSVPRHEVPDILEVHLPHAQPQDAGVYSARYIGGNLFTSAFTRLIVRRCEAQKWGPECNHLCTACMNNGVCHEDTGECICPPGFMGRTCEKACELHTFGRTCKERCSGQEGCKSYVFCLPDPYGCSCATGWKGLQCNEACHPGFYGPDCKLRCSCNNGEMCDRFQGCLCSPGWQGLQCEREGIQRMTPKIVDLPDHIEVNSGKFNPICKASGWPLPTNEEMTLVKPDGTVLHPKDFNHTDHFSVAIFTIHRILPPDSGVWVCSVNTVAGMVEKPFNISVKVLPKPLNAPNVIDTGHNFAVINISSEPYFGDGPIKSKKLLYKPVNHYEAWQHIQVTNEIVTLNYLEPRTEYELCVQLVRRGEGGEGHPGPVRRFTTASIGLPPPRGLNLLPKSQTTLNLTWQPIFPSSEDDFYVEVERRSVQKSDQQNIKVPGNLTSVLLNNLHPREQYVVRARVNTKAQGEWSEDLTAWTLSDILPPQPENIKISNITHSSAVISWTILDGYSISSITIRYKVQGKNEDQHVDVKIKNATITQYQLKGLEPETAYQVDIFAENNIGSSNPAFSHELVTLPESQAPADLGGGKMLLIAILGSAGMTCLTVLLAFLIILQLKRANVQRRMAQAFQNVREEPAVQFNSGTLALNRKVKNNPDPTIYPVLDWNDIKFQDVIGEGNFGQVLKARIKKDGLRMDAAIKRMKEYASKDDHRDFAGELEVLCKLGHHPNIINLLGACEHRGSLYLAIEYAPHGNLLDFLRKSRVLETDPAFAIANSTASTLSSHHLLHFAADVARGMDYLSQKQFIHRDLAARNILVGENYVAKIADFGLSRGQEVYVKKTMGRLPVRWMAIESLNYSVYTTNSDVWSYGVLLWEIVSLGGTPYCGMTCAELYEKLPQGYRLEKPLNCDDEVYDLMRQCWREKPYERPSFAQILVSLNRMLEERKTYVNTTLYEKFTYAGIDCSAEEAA
Method in brief: (§2)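 Single-point inhibition at 1 µM was measured in the Eurofins KinaseProfiler panel. Values are the mean of two independent experiments.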

[4] = test system: Tyrosine-protein kinase ABL1 (Homo sapiens), P00519 [T315I]; assay: Inhibition of recombinant human ABL T315I mutant (27 to end residues) at 1 uM using EAIYAAPFAKKK as substrate measured after 40 mins in presence of [gamma33P]ATP by scintillation counting method relative to control
A549 [5] = assay: Induction of apoptosis in human A549 cells after 48 hrs by AnnexinV-FITC staining-based flow cytometric analysis; assay type: functional, cell-based
[6] = molecular target: Serine/threonine-protein kinase 17B (Homo sapiens) (UniProt O94768); assay: Inhibition of recombinant full-length human DRAK2 at 1 uM using KKRPQRRYSNVF as substrate measured after 120 mins in presence of [gamma33P]ATP by scintillation counting method relative to control
[7] = molecular target: Tyrosine-protein kinase FRK (Homo sapiens) (UniProt P42685); assay: Inhibition of human PTK5 (218 to end residues) at 1 uM using GGEEEEYFELVKKKK as substrate measured after 40 mins in presence of [gamma33P]ATP by scintillation counting method relative to control; method in brief: as §1
[8] = test system: eIF-2-alpha kinase GCN2 (Homo sapiens), Q9P2K8 [E556G]; assay: Inhibition of recombinant full-length human GCN2 E556G mutant at 1 uM using RSRSRSRSRSRSRSR as substrate measured after 40 mins in presence of [gamma33P]ATP by scintillation counting method relative to control
eIF-2-alpha kinase GCN2 (Homo sapiens), Q9P2K8 [E556G], sequence (Q9P2K8 whole entry E556G): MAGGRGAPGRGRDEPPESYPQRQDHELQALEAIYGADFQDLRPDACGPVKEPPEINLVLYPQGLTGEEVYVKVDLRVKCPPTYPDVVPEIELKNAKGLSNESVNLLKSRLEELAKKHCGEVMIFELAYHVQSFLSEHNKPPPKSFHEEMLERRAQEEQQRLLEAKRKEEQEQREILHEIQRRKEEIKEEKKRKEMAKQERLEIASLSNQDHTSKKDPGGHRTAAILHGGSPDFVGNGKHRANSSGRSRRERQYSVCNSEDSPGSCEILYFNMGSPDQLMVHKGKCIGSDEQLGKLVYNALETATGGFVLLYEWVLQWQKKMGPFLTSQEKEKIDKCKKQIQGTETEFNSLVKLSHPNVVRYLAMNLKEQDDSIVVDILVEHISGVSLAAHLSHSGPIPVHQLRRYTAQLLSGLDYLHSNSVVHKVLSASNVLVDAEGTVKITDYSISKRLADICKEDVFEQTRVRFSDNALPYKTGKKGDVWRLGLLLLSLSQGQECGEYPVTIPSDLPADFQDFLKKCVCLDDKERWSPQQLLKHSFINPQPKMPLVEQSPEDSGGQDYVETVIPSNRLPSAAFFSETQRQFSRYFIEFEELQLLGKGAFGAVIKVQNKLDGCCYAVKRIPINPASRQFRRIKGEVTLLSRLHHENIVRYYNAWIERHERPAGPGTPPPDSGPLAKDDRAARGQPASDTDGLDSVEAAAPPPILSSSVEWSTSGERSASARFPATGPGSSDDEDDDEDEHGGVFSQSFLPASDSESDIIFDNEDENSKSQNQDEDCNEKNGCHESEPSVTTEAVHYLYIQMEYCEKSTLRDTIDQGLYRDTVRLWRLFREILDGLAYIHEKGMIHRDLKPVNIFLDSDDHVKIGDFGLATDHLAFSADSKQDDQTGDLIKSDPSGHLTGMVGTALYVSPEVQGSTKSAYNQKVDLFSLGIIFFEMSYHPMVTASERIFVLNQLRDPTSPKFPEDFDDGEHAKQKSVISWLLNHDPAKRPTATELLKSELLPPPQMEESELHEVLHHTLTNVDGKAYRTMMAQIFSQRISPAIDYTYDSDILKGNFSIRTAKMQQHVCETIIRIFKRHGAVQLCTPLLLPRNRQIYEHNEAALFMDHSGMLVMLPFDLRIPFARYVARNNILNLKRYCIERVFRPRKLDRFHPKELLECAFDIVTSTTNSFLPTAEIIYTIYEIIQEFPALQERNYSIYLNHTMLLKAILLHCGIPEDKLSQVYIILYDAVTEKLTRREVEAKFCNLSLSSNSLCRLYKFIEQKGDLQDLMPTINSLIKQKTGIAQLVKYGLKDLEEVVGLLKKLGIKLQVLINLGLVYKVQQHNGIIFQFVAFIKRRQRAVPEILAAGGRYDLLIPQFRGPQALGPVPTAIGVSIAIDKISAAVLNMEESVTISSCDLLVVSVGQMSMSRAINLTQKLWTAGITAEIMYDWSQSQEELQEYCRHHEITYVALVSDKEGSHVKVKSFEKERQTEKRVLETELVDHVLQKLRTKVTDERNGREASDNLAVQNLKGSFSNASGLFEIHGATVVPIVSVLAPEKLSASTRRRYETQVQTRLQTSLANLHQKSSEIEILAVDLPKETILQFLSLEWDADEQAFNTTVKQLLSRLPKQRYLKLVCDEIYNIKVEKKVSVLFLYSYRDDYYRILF

[9] = molecular target: Serine/threonine-protein kinase ULK3 (Homo sapiens) (UniProt Q6PHR2); assay: Inhibition of recombinant full-length human ULK3 at 1 uM using casein as substrate measured after 40 mins in presence of [gamma33P]ATP by scintillation counting method relative to control
Serine/threonine-protein kinase ULK3 (Homo sapiens), sequence (Q6PHR2 whole entry): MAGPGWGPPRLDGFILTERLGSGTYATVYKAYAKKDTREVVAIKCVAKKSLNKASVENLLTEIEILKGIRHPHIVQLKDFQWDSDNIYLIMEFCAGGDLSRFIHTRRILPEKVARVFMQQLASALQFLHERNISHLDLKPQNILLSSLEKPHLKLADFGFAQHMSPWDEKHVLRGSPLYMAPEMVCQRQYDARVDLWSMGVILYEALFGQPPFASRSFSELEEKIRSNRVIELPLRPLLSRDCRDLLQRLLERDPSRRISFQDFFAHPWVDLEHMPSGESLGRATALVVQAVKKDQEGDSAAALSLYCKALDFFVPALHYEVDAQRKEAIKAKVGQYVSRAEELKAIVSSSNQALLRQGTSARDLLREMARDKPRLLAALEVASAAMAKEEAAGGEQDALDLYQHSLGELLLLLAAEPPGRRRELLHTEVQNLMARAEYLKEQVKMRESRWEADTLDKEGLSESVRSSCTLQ

A549 [10] = assay: Induction of apoptosis in human A549 cells assessed as necrotic cells at 0.25 uM after 48 hrs by AnnexinV-FITC/PI staining-based flow cytometric analysis (reference value: 0.664%); assay type: functional
[11] = molecular target: Serine/threonine-protein kinase Chk2 (Homo sapiens) (UniProt O96017); assay: Inhibition of recombinant human CHK2 (5 to end residues) at 1 uM using KKKVSRSGLYRSPSMPENLNRPR as substrate measured after 40 mins in presence of [gamma33P]ATP by scintillation counting method relative to control; method in brief: as §2
[12] = molecular target: Mitogen-activated protein kinase kinase kinase kinase 5 (Homo sapiens) (UniProt Q9Y4K4); assay: Inhibition of recombinant full-length human MAP4K5 at 1 uM using MBP as substrate measured after 40 mins in presence of [gamma33P]ATP by scintillation counting method relative to control
[13] = molecular target: Rhodopsin kinase GRK7 (Homo sapiens) (UniProt Q8WTQ7); assay: Inhibition of recombinant full-length human GRK7 at 1 uM using casein as substrate measured after 40 mins in presence of [gamma33P]ATP by scintillation counting method relative to control
Rhodopsin kinase GRK7 (Homo sapiens), sequence (Q8WTQ7 whole entry): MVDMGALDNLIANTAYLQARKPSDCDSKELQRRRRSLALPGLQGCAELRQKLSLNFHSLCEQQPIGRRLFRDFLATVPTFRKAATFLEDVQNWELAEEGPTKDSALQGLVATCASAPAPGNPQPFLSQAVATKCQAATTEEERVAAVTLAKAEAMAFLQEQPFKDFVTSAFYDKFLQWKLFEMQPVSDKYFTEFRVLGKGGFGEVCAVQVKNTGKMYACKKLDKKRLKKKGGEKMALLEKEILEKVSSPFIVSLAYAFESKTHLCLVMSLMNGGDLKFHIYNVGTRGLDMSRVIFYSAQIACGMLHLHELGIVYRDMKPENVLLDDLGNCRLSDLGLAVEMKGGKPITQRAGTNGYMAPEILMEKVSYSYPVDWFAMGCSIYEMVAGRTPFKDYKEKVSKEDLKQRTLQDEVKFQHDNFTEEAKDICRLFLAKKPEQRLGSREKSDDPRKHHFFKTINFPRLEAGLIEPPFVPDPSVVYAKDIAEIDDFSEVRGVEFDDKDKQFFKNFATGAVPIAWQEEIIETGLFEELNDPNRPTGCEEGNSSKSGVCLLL

[14] = molecular target: Insulin-like growth factor 1 receptor (Homo sapiens) (UniProt P08069); assay: Inhibition of recombinant human IGF1R (959 to end residues) at 1 uM using KKKSPGEYVNIEFG as substrate measured after 40 mins in presence of [gamma33P]ATP by scintillation counting method relative to control
[15] = molecular target: Cyclin-dependent kinase 9 (Homo sapiens) (UniProt P50750); conditions: 0.25 uM
Cyclin-dependent kinase 9 (Homo sapiens), sequence (P50750 whole entry): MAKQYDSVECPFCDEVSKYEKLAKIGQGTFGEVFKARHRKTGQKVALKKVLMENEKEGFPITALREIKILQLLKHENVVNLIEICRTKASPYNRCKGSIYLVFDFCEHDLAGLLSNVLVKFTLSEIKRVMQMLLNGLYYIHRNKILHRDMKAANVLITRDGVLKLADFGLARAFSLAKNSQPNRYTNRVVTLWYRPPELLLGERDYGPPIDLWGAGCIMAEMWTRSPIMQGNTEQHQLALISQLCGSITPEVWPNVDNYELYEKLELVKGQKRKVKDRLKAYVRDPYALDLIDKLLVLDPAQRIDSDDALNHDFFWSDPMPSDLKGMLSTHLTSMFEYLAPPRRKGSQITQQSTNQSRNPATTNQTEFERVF

SiHa = assay: Antiproliferative activity against human SiHa cells assessed as inhibition of cell viability at 500 nM after 72 hrs by CCK-8 assay relative to control; assay type: functional
Method in brief: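 Single-concentration viability screen using CCK-8. Cells were seeded at 3000/well and treated for 72 h. A450 read after 1-4 h with reagent. Percent inhibition calculated against untreated control and blank wells as (Ac−As)/(Ac−Ab)×100%.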

[16] = molecular target: Serine/threonine-protein kinase 32A (Homo sapiens) (UniProt Q8WU08); assay: Inhibition of recombinant full-length human STK32A at 1 uM using casein as substrate measured after 120 mins in presence of [gamma33P]ATP by scintillation counting method relative to control
Serine/threonine-protein kinase 32A (Homo sapiens), sequence (Q8WU08 whole entry, the tested form may be a part): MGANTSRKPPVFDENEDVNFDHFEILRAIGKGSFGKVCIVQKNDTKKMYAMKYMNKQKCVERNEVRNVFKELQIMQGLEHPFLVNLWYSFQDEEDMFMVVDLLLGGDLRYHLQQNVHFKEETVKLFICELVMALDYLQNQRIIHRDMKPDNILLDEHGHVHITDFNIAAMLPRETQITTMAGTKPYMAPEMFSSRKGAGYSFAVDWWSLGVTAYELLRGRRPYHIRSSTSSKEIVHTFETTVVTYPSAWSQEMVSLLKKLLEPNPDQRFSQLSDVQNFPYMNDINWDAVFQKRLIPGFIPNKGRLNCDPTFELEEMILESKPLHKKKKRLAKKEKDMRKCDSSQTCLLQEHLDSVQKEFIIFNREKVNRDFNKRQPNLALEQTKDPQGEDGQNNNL

[17] = molecular target: Ephrin type-A receptor 2 (Homo sapiens) (UniProt P29317); assay: Inhibition of recombinant human EphA2 (596 to 900 residues) at 1 uM using poly(Glu, Tyr) 4:1 as substrate measured after 40 mins in presence of [gamma33P]ATP by scintillation counting method relative to control
[18] = test system: Proto-oncogene tyrosine-protein kinase receptor Ret (Homo sapiens), P07949 [V804L]; assay: Inhibition of human Ret V804L mutant (658 to end residues) at 1 uM using KKKVSRSGLYRSPSMPENLNRPR as substrate measured after 40 mins in presence of [gamma33P]ATP by scintillation counting method relative to control; method in brief: as §1
[19] = test system: Glycogen synthase kinase-3 alpha (Homo sapiens), P49840 [UNDEFINED MUTATION]; assay: Inhibition of recombinant full-length human GSK3alpha (2 to end residues) S449A mutant at 1 uM using phospho GS2 peptide as substrate measured after 40 mins in presence of [gamma33P]ATP by scintillation counting method relative to control
[20] = molecular target: Cyclin-dependent kinase 9 (Homo sapiens) (UniProt P50750); conditions: A549, 0.25 to 1 uM
[21] = molecular target: Bone morphogenetic protein receptor type-1B (Homo sapiens) (UniProt O00238); assay: Inhibition of recombinant human ALK6 (148 to end residues) at 1 uM using casein as substrate measured after 40 mins in presence of [gamma33P]ATP by scintillation counting method relative to control
Bone morphogenetic protein receptor type-1B (Homo sapiens), sequence (O00238 whole entry): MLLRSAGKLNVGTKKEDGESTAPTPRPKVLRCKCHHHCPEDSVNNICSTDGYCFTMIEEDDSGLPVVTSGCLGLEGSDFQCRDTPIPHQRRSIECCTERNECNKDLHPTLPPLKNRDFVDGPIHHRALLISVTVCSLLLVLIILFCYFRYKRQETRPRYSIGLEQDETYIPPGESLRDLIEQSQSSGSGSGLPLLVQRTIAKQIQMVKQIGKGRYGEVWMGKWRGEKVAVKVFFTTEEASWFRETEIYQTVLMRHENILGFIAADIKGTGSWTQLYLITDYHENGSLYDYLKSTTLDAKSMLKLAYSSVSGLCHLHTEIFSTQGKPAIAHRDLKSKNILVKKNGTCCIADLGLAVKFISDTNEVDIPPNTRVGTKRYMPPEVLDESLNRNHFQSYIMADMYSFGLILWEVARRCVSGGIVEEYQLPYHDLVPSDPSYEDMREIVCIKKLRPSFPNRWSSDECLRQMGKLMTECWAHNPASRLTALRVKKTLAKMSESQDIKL

`CN(C)C(=O)c1cc2cnc(Nc3ccc(NC(=O)CCCCCCCN=C=S)cc3)nc2n1C1CCCC1` gave an inhibition (Homo sapiens) of 2%, an inhibition [1] of 53% and an inhibition [2] of 56%. For the same compound, the inhibition [3] was 20%, the inhibition [4] was 38% and the Activity (A549 [5]) was “Dose-dependent effect”. For the same compound, the inhibition [6] was -8%, the inhibition [7] was 15% and the inhibition [8] was 0%. It also gave an inhibition [9] of 9%, an Activity (A549 [10]) of 5.83% and an inhibition [11] of 32%. For the same compound, the inhibition [12] was 75%, the inhibition [13] was 9% and the inhibition [14] was -10%. The inhibition [15] was “Active”, the inhibition at 0.5 µM (SiHa) was 11% and the inhibition [16] was 33%. The inhibition [17] was 15%, the inhibition [18] was 46% and the inhibition [19] was 17%. The inhibition [20] was “Active” and the inhibition [21] was -1%.
